For six compounds, Binding constant, IC50 and XL50 results are on record in ChEMBL document CHEMBL1127839, “In vitro photoinduced cytotoxicity and DNA binding properties of psoralen and coumarin conjugates of netropsin analogues: DNA sequence-directed alkylation and cross-link formation” (J Med Chem, 1994).

Series [1] has as its system Nucleic Acid. The experiment in a line: Apparent binding constant was determined by ethidium displacement assay in coliphage T4 DNA. The series is classed as nucleic-acid assay.
Series [2] deals with Nucleic Acid. The experiment in a line: Apparent binding constant was determined by ethidium displacement assay in poly (dG-dC). The series is classed as nucleic-acid assay.
Series [3] concerns Panel leukemia (Carcinoma cell lines). The experiment in a line: In vitro photocytotoxicity is evaluated against human chronic myeloid leukemia cells grown in culture irradiated at 366 nM. The class given is functional, cell-based. The conditions noted are these: light or radiation study. The essentials: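 K562 cells in RPMI 1640 with 10% FCS and 2 mM glutamine were exposed to drug at 0.01-100 μM final for 1 h at 37 °C in the dark. They were washed, then irradiated in PBS for 2 min at 366 nm (420 μW/cm², 5 cm, no filters). Cells were plated at 8 wells per sample and grown 4-5 days in the dark. Readout was MTT at 550 nm; IC50 was taken from the dose-response curve.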

Series [4] is described as follows: Dose to produce photoinduced DNA cross-link formation on isolated DNA.
Series [5] has as its system Nucleic Acid. As to the kind of experiment: Apparent binding constant was determined by ethidium displacement assay in pol (dA-dT). The class given is nucleic-acid assay.
Series [6] deals with Panel leukemia (Carcinoma cell lines). The experiment in a line: In vitro photocytotoxicity is evaluated against human chronic myeloid leukemia cells grown in culture under the dark conditions. The series is classed as functional, cell-based. The essentials:
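Human chronic myeloid leukemia K562 cells were given a 1 h drug exposure (0.01-100 μM final, from DMSO stocks) at 37 °C in the dark, then washed, with no UV irradiation. Cells were cultured 4-5 days in the dark in 96-well plates, 8 wells per sample. MTT was added for 5 h and formazan dissolved in DMSO was read at 550 nm. IC50 was taken from the dose-response curve.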

Series [7] deals with Nucleic Acid. As to the kind of experiment: Apparent binding constant was determined by ethidium displacement assay in calf thymus. The series is classed as nucleic-acid assay. The conditions noted are these: Bos taurus.
A short description of series [8]: Dose to produce […] on isolated DNA; no DNA cross-links.

Regarding `COc1c2occc2cc2ccc(=O)oc12` [METHOXSALEN], the Binding constant in series [1] was 14000 M⁻¹; in series [2] it was 25000 M⁻¹; in series [5], 17000 M⁻¹; in series [7], 48000 M⁻¹. Further, the values for the IC50 in series [3] and in series [6] were 100 µM and more than 100 µM, respectively. In series [4], this compound returned an XL50 of 18 µM.

Regarding `CN(C)CCNC(=O)c1nc(NC(=O)c2nc(NC(=O)CCCCOc3ccc4ccc(=O)oc4c3)cn2C)cn1C`, the Binding constant came to 100000 M⁻¹ in series [1], 140000 M⁻¹ in series [2], 110000 M⁻¹ in series [5] and 100000 M⁻¹ in series [7]. Also, the IC50 is 40 µM in series [3] and more than 100 µM in series [6]. Also, the XL50 result in series [8] is “No DNA crosslinks”.

Turning to `Cn1cc(NC(=O)c2cc(NC(=O)c3cc(NC=O)cn3C)cn2C)cc1C(=O)NCCC(=N)N`, the Binding constant in series [1] was determined as 650000 M⁻¹; in series [2] it was 200000 M⁻¹; in series [5] it was 3.48e+07 M⁻¹; in series [7] it was 770000 M⁻¹.

Take `CN(C)CCNC(=O)c1cc(NC(=O)c2cc(NC(=O)CCCCOc3ccc4ccc(=O)oc4c3)cn2C)cn1C`: the Binding constant is 120000 M⁻¹ in series [1], 110000 M⁻¹ in series [2], 3.5e+06 M⁻¹ in series [5] and 170000 M⁻¹ in series [7]. Besides, the IC50 was 75 µM in series [3] and more than 100 µM in series [6]. Further, the XL50 entry in series [8] is reported as “No DNA crosslinks”.

As to `CN(C)CCNC(=O)c1nc(NC(=O)c2nc(NC(=O)CCCCOc3c4occc4cc4ccc(=O)oc34)cn2C)cn1C`, the Binding constant was determined as 270000 M⁻¹ in series [1], 210000 M⁻¹ in series [2], 90000 M⁻¹ in series [5] and 40000 M⁻¹ in series [7]. In addition, the IC50 in series [3] was found to be 4.5 µM; in series [6], 55 µM. Further, the XL50 in series [4] worked out at 1.6 µM.

As to `CN(C)CCNC(=O)c1cc(NC(=O)c2cc(NC(=O)CCCCOc3c4occc4cc4ccc(=O)oc34)cn2C)cn1C`, the Binding constant in series [1] was 660000 M⁻¹; in series [2], 90000 M⁻¹; in series [5], 290000 M⁻¹; in series [7], 550000 M⁻¹. Besides, the IC50 in series [3] was 0.3 µM; in series [6], more than 100 µM. This compound also returned an XL50 in series [4] of 0.005 µM.
